In ChEMBL document CHEMBL1158465, “Novel small molecule bradykinin B2 receptor antagonists” (J Med Chem, 2009):

Key:
B2 bradykinin receptor [1] = target: T1, B2 bradykinin receptor (Cavia porcellus, UniProt O70526); assay: Displacement of [3H]bradykinin from guinea pig B2 receptor
T1 sequence (O70526 whole entry): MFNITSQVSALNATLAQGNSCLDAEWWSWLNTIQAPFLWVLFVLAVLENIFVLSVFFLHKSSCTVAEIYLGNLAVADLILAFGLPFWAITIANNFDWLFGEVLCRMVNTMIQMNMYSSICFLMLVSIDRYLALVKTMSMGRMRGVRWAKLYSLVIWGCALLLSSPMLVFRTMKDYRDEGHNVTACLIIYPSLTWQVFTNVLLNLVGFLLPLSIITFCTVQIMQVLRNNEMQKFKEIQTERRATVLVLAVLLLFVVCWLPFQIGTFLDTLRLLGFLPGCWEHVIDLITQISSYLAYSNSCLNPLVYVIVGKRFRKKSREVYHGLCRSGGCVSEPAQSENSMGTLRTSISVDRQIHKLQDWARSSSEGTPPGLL

B2 bradykinin receptor [2] = target: T2, B2 bradykinin receptor (Homo sapiens, UniProt P30411); assay: Displacement of [3H]bradykinin from human recombinant B2 receptor expressed in HEK293 cells; type: cell-based
T2 sequence (P30411 whole entry): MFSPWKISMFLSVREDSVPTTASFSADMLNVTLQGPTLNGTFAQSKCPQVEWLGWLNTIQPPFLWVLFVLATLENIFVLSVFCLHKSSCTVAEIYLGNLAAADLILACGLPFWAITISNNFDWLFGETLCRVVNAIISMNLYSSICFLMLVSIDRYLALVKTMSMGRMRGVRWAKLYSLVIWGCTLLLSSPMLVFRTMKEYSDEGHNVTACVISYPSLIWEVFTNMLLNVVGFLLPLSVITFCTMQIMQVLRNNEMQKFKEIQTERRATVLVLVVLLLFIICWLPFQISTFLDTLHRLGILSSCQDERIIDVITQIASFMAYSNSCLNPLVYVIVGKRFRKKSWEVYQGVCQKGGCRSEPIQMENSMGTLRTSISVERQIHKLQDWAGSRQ

B2 bradykinin receptor [3] = target: T2, B2 bradykinin receptor; assay: Antagonist activity at B2 receptor in human HF15 cells assessed as inhibition of bradykinin-induced calcium mobilization; type: functional, cell-based
Cytochrome P450 2C19 = Cytochrome P450 2C19 (Homo sapiens, UniProt P33261); assay: Inhibition of human CYP2C19 by microtiter plate assay; type: ADME
Sequence of Cytochrome P450 2C19 (P33261 whole entry): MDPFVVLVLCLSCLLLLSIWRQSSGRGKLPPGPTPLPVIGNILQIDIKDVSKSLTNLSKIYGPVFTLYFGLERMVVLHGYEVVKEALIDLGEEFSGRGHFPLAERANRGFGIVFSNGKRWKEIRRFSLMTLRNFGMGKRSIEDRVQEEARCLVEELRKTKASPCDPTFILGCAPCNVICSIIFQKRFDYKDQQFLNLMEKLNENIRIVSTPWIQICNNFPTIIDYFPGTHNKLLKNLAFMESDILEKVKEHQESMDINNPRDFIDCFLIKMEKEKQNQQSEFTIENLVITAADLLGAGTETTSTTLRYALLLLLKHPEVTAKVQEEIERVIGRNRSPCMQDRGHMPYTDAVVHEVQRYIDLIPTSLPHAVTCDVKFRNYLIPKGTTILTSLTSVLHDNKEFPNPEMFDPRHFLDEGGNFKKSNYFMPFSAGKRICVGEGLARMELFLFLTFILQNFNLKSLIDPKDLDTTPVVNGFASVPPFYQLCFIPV

[4] = Metabolic stability in human liver microsomes at 1 uM by HPLC; type: ADME, Microsome; conditions: read-out: Stability
How it was run: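 Test compound was incubated with liver microsomes for 30 min. Stability is expressed as the percentage of parent compound remaining at the end of incubation.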

Cytochrome P450 3A4 = Cytochrome P450 3A4 (Homo sapiens, UniProt P08684); assay: Inhibition of human CYP3A4 by microtiter plate assay; type: ADME
Sequence of Cytochrome P450 3A4 (P08684 whole entry): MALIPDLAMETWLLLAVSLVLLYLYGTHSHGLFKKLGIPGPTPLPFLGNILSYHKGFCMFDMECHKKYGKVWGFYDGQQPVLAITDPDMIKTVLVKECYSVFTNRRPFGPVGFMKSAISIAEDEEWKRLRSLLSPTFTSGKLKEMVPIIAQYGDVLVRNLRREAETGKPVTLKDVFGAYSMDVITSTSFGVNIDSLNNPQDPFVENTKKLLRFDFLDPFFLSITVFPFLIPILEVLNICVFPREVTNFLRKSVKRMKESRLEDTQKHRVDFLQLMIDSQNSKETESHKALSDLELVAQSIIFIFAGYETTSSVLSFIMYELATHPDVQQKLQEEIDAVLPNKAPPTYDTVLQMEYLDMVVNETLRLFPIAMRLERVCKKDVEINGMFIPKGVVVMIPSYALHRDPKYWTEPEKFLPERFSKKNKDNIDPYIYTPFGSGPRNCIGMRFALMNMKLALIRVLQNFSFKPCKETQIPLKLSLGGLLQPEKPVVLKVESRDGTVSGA

B2 bradykinin receptor [5] = target: T2, B2 bradykinin receptor; assay: Displacement of [3H]bradykinin from wild-type B2 receptor
How it was run: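 Specific binding of [³H]-BK to recombinant human B₂ receptor expressed in HEK293 cells. Displacement by test compound is reported as IC₅₀. Values are the numerical average of at least two experiments.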

[6] = Displacement of [3H]bradykinin from B2 receptor N107A mutant
[7] = Aqueous solubility of the compound; type: physicochemical; conditions: aqueous solution
[8] = Clearance in Wistar rat at 1 mg/kg, iv or 1 mg/kg, po; type: ADME, organism-based; conditions: in vivo
[9] = Terminal half life in Wistar rat at 1 mg/kg, iv or 1 mg/kg, po; type: ADME, organism-based; conditions: in vivo, read-out: beta t1/2
[10] = Oral bioavailability in Wistar rat at 1 mg/kg; type: ADME, organism-based; conditions: in vivo

| Compound | IC50 (B2 bradykinin receptor [2]) [nM] | IC50 (B2 bradykinin receptor [3]) [nM] | also measured |
| --- | --- | --- | --- |
| Cc1ccc2cccc(OCc3c(Cl)ccc(N(C)C(=O)CNC(=O)/C=C/c4ccc(C(F)(F)F)cc4)c3C#N)c2n1 |  |  | IC50 (B2 bradykinin receptor [1]): 0.3 nM |
| Cc1cc(-c2conc2C)c2cccc(OCc3c(Cl)cncc3Cl)c2n1 | 430 | 3800 |  |
| Cc1cc(-n2ccnc2C)c2cccc(OCc3c(Cl)cncc3Cl)c2n1 | 200 | 1300 |  |
| Cc1cc(-c2csnc2C)c2cccc(OCc3c(Cl)cncc3Cl)c2n1 | 200 | 330 |  |
| Cc1cc(-c2cncs2)c2cccc(OCc3c(Cl)cncc3Cl)c2n1 | 135 | 420 |  |
| Cc1cc(-c2cscn2)c2cccc(OCc3c(Cl)cncc3Cl)c2n1 | 80 | 300 |  |
| Cc1cc(-c2ocnc2C)c2cccc(OCc3c(Cl)cncc3Cl)c2n1 | 6050 | > 5000 |  |
| Cc1cc(-c2cc[nH]n2)c2cccc(OCc3c(Cl)cncc3Cl)c2n1 | 310 | 350 |  |
| Cc1ccc2cccc(OCc3c(Cl)cncc3Cl)c2n1 | 5300 |  |  |
| Cc1cc(-c2ccnn2C)c2cccc(OCc3ccncc3Cl)c2n1 | 517 | 1600 |  |
| Cc1cc(-c2ccnn2C)c2cccc(OCc3c(Cl)cncc3Sc3nccs3)c2n1 | 50 | 29 | IC50 (B2 bradykinin receptor [5]): 470 nM; IC50 [6]: 2300 nM |
| Cc1cc(-c2ccnn2C)c2cccc(OCc3c(Cl)cncc3Sc3nccn3C)c2n1 | 18 | 43 |  |
| Cc1ccc2cccc(OCc3c(Cl)cccc3Cl)c2n1 |  |  | solubility [7]: < 1 µM |
| Cc1cc(-c2ccnn2C)c2cccc(OCc3c(Cl)cncc3CNS(C)(=O)=O)c2n1 | 14 | 110 |  |
| Cc1cc(-c2ccnn2C)c2cccc(OCc3c(Cl)cncc3CCC(=O)N(C)C)c2n1 | 36 | 73 |  |
| Cc1cc(-c2scnc2Cl)c2cccc(OCc3c(Cl)cncc3Cl)c2n1 | 980 | 2500 |  |
| Cc1cc(-n2ccnc2)c2cccc(OCc3c(Cl)cncc3Cl)c2n1 | 580 | 2500 | solubility [7]: > 50 µM |

| Compound | IC50 (B2 bradykinin receptor [2]) [nM] | IC50 (B2 bradykinin receptor [3]) [nM] | also measured |
| --- | --- | --- | --- |
| Cc1cc(-c2ccnn2C)c2cccc(OCc3c(Cl)cncc3COc3ccccn3)c2n1 | 140 | 260 |  |
| Cc1cc(-c2nccs2)c2cccc(OCc3c(Cl)cncc3Cl)c2n1 | 420 | 480 |  |
| Cc1cc(-c2n[nH]cc2C)c2cccc(OCc3c(Cl)cncc3Cl)c2n1 | 110 | 390 | remaining at 1 µM [4]: 19% |
| Cc1cc(-c2nscc2C)c2cccc(OCc3c(Cl)cncc3Cl)c2n1 | 20 | 70 |  |
| Cc1cc(-c2cncn2C)c2cccc(OCc3c(Cl)cncc3Cl)c2n1 | 4400 |  |  |
| Cc1cc(-c2ncc(C)n2C)c2cccc(OCc3c(Cl)cncc3Cl)c2n1 | 200 | 3400 |  |
| Cc1cc(-c2nccn2C)c2cccc(OCc3c(Cl)cncc3Cl)c2n1 | 90 | 760 |  |
| Cc1cc(-c2ccnn2C)c2cccc(OCc3c(Cl)cncc3CCC(N)=O)c2n1 | 33 | 190 |  |
| Cc1cc(-c2ccnn2C)c2cccc(OCc3c(Cl)cncc3Cl)c2n1 | 50 | 180 | remaining at 1 µM [4]: 7% |
| Cc1cc(-n2cccn2)c2cccc(OCc3c(Cl)cncc3Cl)c2n1 | 32 | 920 |  |
| Cc1cc(-c2ccnn2C)c2cccc(OCc3c(Cl)cncc3[S+]([O-])CC(=O)N(C)C)c2n1 (configuration not stated) | 37 | 76 |  |
| Cc1cc(-c2ncnn2C)c2cccc(OCc3c(Cl)cncc3Cl)c2n1 | 68 | 2400 |  |
| Cc1cc(-c2ncsc2C)c2cccc(OCc3c(Cl)cncc3Cl)c2n1 | 64 | 400 |  |
| Cc1cc(-c2ncsc2Cl)c2cccc(OCc3c(Cl)cncc3Cl)c2n1 | 210 | 730 | remaining at 1 µM [4]: 35% |
| Cc1cc(-c2nncn2C)c2cccc(OCc3c(Cl)cncc3Cl)c2n1 | 7100 |  |  |
| Cc1cc(-c2scnc2C)c2cccc(OCc3c(Cl)cncc3Cl)c2n1 | 110 | 67 |  |
| Cc1cc(-c2cn[nH]c2C)c2cccc(OCc3c(Cl)cncc3Cl)c2n1 | 3600 | 6300 |  |

The remaining compounds from weak to strong by IC50 (B2 bradykinin receptor [2]), led by results:

| IC50 (B2 bradykinin receptor [2]) [nM] | IC50 (B2 bradykinin receptor [3]) [nM] | Compound | also measured |
| --- | --- | --- | --- |
| 12 | 24 | CC(=O)NCc1cncc(Cl)c1COc1cccc2c(-c3ccnn3C)cc(C)nc12 |  |
| 10 | 1.3 | Cc1cc(-c2ncsc2Cl)c2cccc(OCc3c(C)ccnc3Cn3cccc(C(F)(F)F)c3=O)c2n1 | IC50 (Cytochrome P450 2C19): 300 nM; remaining at 1 µM [4]: 34%; IC50 (Cytochrome P450 3A4): 300 nM |
| 10 | 1.8 | Cc1cc(-c2ccnn2C)c2cccc(OCc3c(C)ccnc3CNC(=O)C3CCCCC3)c2n1 | IC50 (Cytochrome P450 2C19): 1600 nM; remaining at 1 µM [4]: 17%; IC50 (Cytochrome P450 3A4): 2500 nM |
| 8.8 | 0.54 | Cc1cc(-c2ccnn2C)c2cccc(OCc3c(C)ccnc3Cn3cccc(C(F)(F)F)c3=O)c2n1 | IC50 (Cytochrome P450 2C19): > 5000 nM; remaining at 1 µM [4]: 45%; IC50 (Cytochrome P450 3A4): > 5000 nM |
| 8.7 | 1.1 | Cc1cc(-c2[nH]ncc2C)c2cccc(OCc3c(C)ccnc3Cn3cccc(C(F)(F)F)c3=O)c2n1 | IC50 (Cytochrome P450 2C19): > 5000 nM; remaining at 1 µM [4]: 21%; IC50 (Cytochrome P450 3A4): 3800 nM; clearance [8]: 21 mL/min/kg; half-life [9]: 1.12 h; bioavailability [10]: > 17% |
| 8.3 | 12 | Cc1cc(-c2ccnn2C)c2cccc(OCc3c(Cl)cncc3COC(=O)N(C)C)c2n1 |  |
| 7.8 | 2.3 | Cc1cc(-c2ccnn2C)c2cccc(OCc3c(Cl)cncc3CNC(=O)C(C)C)c2n1 |  |
| 7.5 | 24 | Cc1cc(-c2ccnn2C)c2cccc(OCc3c(Cl)cncc3SCC(=O)N(C)C)c2n1 |  |
| 6.6 | 2.8 | Cc1cc(-c2ccnn2C)c2cccc(OCc3c(Cl)cncc3CNC(=O)N(C)C)c2n1 |  |
| 6.5 | 91 | Cc1cc(-c2ccnn2C)c2cccc(OCc3c(Cl)cncc3OCC(=O)N(C)C)c2n1 |  |
| 6 | 260 | CC(=O)OCc1cncc(Cl)c1C(=O)c1cccc2c(-c3ccnn3C)cc(C)nc12 |  |
| 5.4 | 3.8 | Cc1cc(-c2ccnn2C)c2cccc(OCc3c(C)ccnc3CNC(=O)C(C)C)c2n1 | IC50 (Cytochrome P450 2C19): > 5000 nM; remaining at 1 µM [4]: 13%; IC50 (Cytochrome P450 3A4): 3100 nM |
| 5.1 | 3.6 | Cc1cc(-c2ccnn2C)c2cccc(OCc3c(Cl)cncc3Cn3ccccc3=O)c2n1 |  |
| 4 | 1.4 | Cc1cc(-c2ccnn2C)c2cccc(OCc3c(Cl)cncc3Cn3cccc(C(F)(F)F)c3=O)c2n1 |  |
| 0.67 |  | Cc1cc(C)c2cccc(OCc3c(Cl)ccc(S(=O)(=O)N4CCC[C@H]4C(=O)CCCNC(=O)c4ccc(C(=N)N)cc4)c3Cl)c2n1 |  |
| 0.05 |  | Cc1cc(C)c2cccc(OCc3c(Cl)ccc(S(=O)(=O)NC4(C(=O)N5CCN(C(=O)[C@@H](N)CCC[N+](C)(C)C)CC5)CCOCC4)c3Cl)c2n1 [FASITIBANT CHLORIDE] |  |
